The values that follow come from ChEMBL document CHEMBL4251571, “Design, syntheses and lipid accumulation inhibitory activities of novel resveratrol mimics” (Eur J Med Chem, 2018).

Activity calls are given as the source filed them. No cut-off for these calls is given here.

Data set [1] concerns 3T3-L1. As to the kind of experiment: Inhibition of triglyceride accumulation in mouse 3T3L1 cells after 3 days. The following applies: in the assay text read “after 6 days” for “after 3 days”. The data set is classed as functional, cell-based. In a few lines: (§1)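 3T3-L1 preadipocytes differentiated from 2 days post-confluence: 3 days in DMEM/10% FBS with insulin, dexamethasone, 0.5 mM IBMX and biotin, then 3 days with insulin only. Compounds in DMSO (0.1% DMSO vehicle) given on days 0 and 3. Berberine as positive control. Cells washed in ice-cold PBS and lysed; triglyceride measured with a commercial kit. Reported as TG relative to […] cells, mean ± SD of three independent experiments.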

Data set [2] concerns 3T3-L1. Description: Inhibition of triglyceride accumulation in mouse 3T3L1 cells at 1 to 10 uM after 6 days by ORO staining-based microscopic method. In kind it is functional, cell-based. A digest of the protocol: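 Differentiating 3T3-L1 cells received compounds in DMSO with the differentiation cocktail over 6 days, with 0.1% DMSO vehicle and berberine control. On day 6, cells fixed 1 h in 10% formaldehyde/PBS at room temperature and stained 30 min with fresh Oil Red O. After water washes, they were imaged at 10× magnification under constant light settings. Undifferentiated cells served as reference.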

Data set [3] in a line: Cytotoxicity against HEK293T cells after 24 hrs by MTT assay. The following applies: human. The data set is classed as cell-based, HEK-293T. A digest of the protocol:
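HEK293T seeded 5000/well, grown overnight, then exposed to a range of compound concentrations for 24 h with 0.5% DMSO vehicle. MTT (0.05 mg/well) added for 4 h, formazan dissolved in DMSO, absorbance read at 492 nm after 20 min shaking. Percentage computed as (A experiment − A blank)/(A control − A blank).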
Background: Tetrazolium assays rely on reduction of a dye to a coloured formazan, in cell work by metabolically active cells.

The subject of data set [4] is 3T3-L1. As to the kind of experiment: Downregulation of PPARgamma mRNA expression in mouse 3T3L1 cells at 10 uM after 3 days by RT-qPCR method. The data set is classed as functional, cell-based.
The test system of data set [5] is 3T3-L1. Description: Downregulation of SREBP-1c mRNA expression in mouse 3T3L1 cells at 10 uM after 3 days by RT-qPCR method. In kind it is functional, cell-based. In a few lines: (§2)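 Compounds were added to 3T3-L1 cells during cocktail-induced differentiation. Total RNA was extracted with RNAiso plus, and 1 µg was reverse-transcribed before real-time qPCR. Mouse primers were used for AMPK, ACC, SREBP-1c and FABP4. Mean ± SD of 3 independent experiments versus vehicle.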
A general note: Quantitative PCR measures a nucleic acid by following its amplification.

Data set [6] deals with 3T3-L1. Description: Downregulation of FABP4 mRNA expression in mouse 3T3L1 cells at 10 uM after 3 days by RT-qPCR method. The data set is classed as functional, cell-based. A digest of the protocol: as §2
Data set [7] concerns 3T3-L1. As to the kind of experiment: Downregulation of PPARgamma protein expression in mouse 3T3L1 cells at 10 uM after 3 days by Western blotting method. The data set is classed as functional, cell-based. A digest of the protocol: (§3)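 3T3-L1 lysates were made in NP-40/deoxycholate/SDS buffer with protease and phosphatase inhibitors, then transferred to membranes. Membranes were blocked 2 h in 5% skim milk/TBST and probed with antibodies to phospho-Thr172 and total AMPKα, phospho-Ser79 and total ACC, SIRT1, PPARγ, SREBP-1c and FABP4. Detection was by ECL, with densitometry normalized to α-tubulin. Mean ± SD of 3 independent experiments.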

Data set [8] concerns 3T3-L1. Description: Downregulation of SREBP-1c protein expression in mouse 3T3L1 cells at 10 uM after 3 days by Western blotting method. In kind it is functional, cell-based. In a few lines: as §3
(A western blot detects proteins with antibodies after separation by electrophoresis.)

For data set [9], the system named is 3T3-L1. As to the kind of experiment: Downregulation of FABP4 protein expression in mouse 3T3L1 cells at 10 uM after 3 days by Western blotting method. The data set is classed as functional, cell-based. In a few lines: as §3
Data set [10] is filed under the species Mus musculus. Description: Induction of AMPKalpha phosphorylation in mouse 3T3L1 cells at 10 uM after 3 days by Western blotting method relative to control. The data set is classed as cell-based. A digest of the protocol: as §3
For data set [11], the species on record is Mus musculus. Description: Induction of AMPKalpha phosphorylation in mouse 3T3L1 cells assessed as increase in ACC phosphorylation at 10 uM after 3 days by Western blotting method relative to control. The data set is classed as cell-based. In a few lines: as §3
Data set [12] deals with 3T3-L1. As to the kind of experiment: Effect on AMPKalpha mRNA expression in mouse 3T3L1 cells at 10 uM after 3 days by qRT-PCR method. In kind it is functional, cell-based. A digest of the protocol:
as §2

In data set [13] the test system is 3T3-L1. As to the kind of experiment: Effect on ACC mRNA expression in mouse 3T3L1 cells at 10 uM after 3 days by qRT-PCR method. The data set is classed as functional, cell-based. In a few lines:
as §2

In data set [14] the test system is 3T3-L1. As to the kind of experiment: Upregulation of SIRT1 mRNA expression in mouse 3T3L1 cells at 10 uM after 3 days by qRT-PCR method. In kind it is functional, cell-based.
Data set [15] concerns 3T3-L1. As to the kind of experiment: Upregulation of SIRT1 protein expression in mouse 3T3L1 cells at 10 uM after 3 days by Western blotting method. In kind it is functional, cell-based. A digest of the protocol: as §3
The test system of data set [16] is 3T3-L1. As to the kind of experiment: Inhibition of triglyceride accumulation in mouse 3T3L1 cells at 10 uM after 3 days relative to control. The data set is classed as functional. The following applies: 3T3-L1, 72 h. A digest of the protocol: as §1

In the case of `O=c1cc(O)cc(/C=C/c2cccs2)[nH]1`, the inhibition (usually how much of the control response was suppressed) with 3T3-L1 [1] is “Dose-dependent effect”.

Turning to `Oc1ccc(/C=C/c2cc(O)cc(O)c2)cc1` [RESVERATROL], in the data set with 3T3-L1 [2], the inhibition entry was “Active”. The CC50 (usually the concentration that lowers cell viability or growth by half) at 24 h in [3] is 22.8 µM.

As to `Cc1ccc(/C=C/c2cc(O)cc(=O)[nH]2)o1`, the inhibition entry in the data set on 3T3-L1 [1] was “Dose-dependent effect”. The inhibition entry in the data set on 3T3-L1 [2] was “Active”. Besides, the CC50 at 24 h in [3] is greater than 1000 µM. Besides, the outcome in the data set with 3T3-L1 [4], with 3T3-L1 [5], with 3T3-L1 [6], in the data set on 3T3-L1 [7], in the data set with 3T3-L1 [8] and in the data set on 3T3-L1 [9] was Active. Further, the result with 3T3-L1 [14] and with 3T3-L1 [15] was Active. Moreover, the fold change (FC) in the data set filed under Mus musculus [10] came out at 3.1; in the data set filed under Mus musculus [11], 4.12. Also, the result in the data set with 3T3-L1 [12] and with 3T3-L1 [13] was inactive.

Turning to `O=c1cc(O)cc(/C=C/C2CCCCC2)[nH]1`, the inhibition at 10 µM with 3T3-L1 [16] turned out to be 78.4%. Moreover, in the data set with 3T3-L1 [1], the inhibition result is “Dose-dependent effect”. Also, in the data set with 3T3-L1 [2], the inhibition entry is “Active”. This compound also gave a CC50 at 24 h in data set [3] of 13.8 µM. Besides, the result with 3T3-L1 [4], with 3T3-L1 [5], in the data set with 3T3-L1 [6], in the data set on 3T3-L1 [14] and in the data set with 3T3-L1 [15] was Active. The fold change (FC) was found to be 3.45 in the data set filed under Mus musculus [10] and 2.98 in the data set filed under Mus musculus [11]. Further, the result in the data set on 3T3-L1 [12] and in the data set with 3T3-L1 [13] was inactive.

In the case of `O=c1cc(O)cc(/C=C/c2ccccc2Cl)[nH]1`, the inhibition entry in the data set with 3T3-L1 [1] was “Dose-dependent effect”.

As to `COc1ccc2cc3[n+](cc2c1OC)CCc1cc2c(cc1-3)OCO2`, the inhibition entry in the data set with 3T3-L1 [2] was “Active”.

On to `O=c1cc(O)cc(/C=C/c2ccco2)[nH]1`, for which, in the data set with 3T3-L1 [1], the inhibition result was “Dose-dependent effect”.

With `O=c1cc(O)cc(/C=C/c2ccccc2)[nH]1`, in the data set with 3T3-L1 [1], the inhibition entry is “Dose-dependent effect”.
